{"source": "ChEMBL document CHEMBL3272112", "about": "“Cycloalkanones. 8. Hypocholesterolemic activity of long-chain ketones related to pentadecanone” (J Med Chem, 1976)", "key": {"Rattus norvegicus [1]": {"tested_on": "Rattus norvegicus", "experiment": "Toxicity in Sprague-Dawley rat assessed as food intake at 5 mg/kg/day measured after 2 weeks (reference value: 24.8 +/- 1.1 g/day)", "assay_type": "organism-based", "details": "in vivo, 336 h"}, "Rattus norvegicus [2]": {"tested_on": "Rattus norvegicus", "experiment": "Toxicity in Sprague-Dawley rat assessed as food intake at 20 mg/kg/day measured after 2 weeks (reference value: 24.8 +/- 1.1 g/day)", "assay_type": "organism-based", "details": "in vivo, 336 h"}, "Rattus norvegicus [3]": {"species_on_record": "Rattus norvegicus", "experiment": "Disruption of rat liver cell membrane assessed as unlysed cells at 5 mg per gram of tissue measured at 4 hrs (reference value: 17 +/- 4%)", "assay_type": "functional", "outline": "(§1)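 Rat liver 10% homogenate in 0.25 M sucrose + 0.001 M EDTA, pH 7.2, incubated at 37°C with Hanke's buffer pH 7.2 and drug suspended in 1% CMC (dose as mg drug per g wet liver); turbidity read as absorbance at 660 nm over 0–4 hr, falling absorbance taken as lysis; expressed as % unlysed cells; vehicle 1% CMC control.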"}, "Rattus norvegicus [4]": {"species_on_record": "Rattus norvegicus", "experiment": "Disruption of rat liver cell membrane assessed as unlysed cells at 25 mg per gram of tissue measured at 4 hrs (reference value: 17 +/- 4%)", "assay_type": "functional", "outline": "as §1"}, "Rattus norvegicus [5]": {"tested_on": "Rattus norvegicus", "experiment": "Toxicity in Sprague-Dawley rat assessed as atrophy of vas deferens at 10 mg/kg/day administered for 16 days measured on day 16 post last dose", "assay_type": "organism-based", "details": "in vivo, 384 h"}}, "data": [{"compound": "CCCCCCCCCCCCCCC(C)=O", "values": [{"measurement": "Activity", "setting": "Rattus norvegicus [1]", "value": 26.3, "unit": "g/day"}, {"measurement": "Activity", "setting": "Rattus norvegicus [2]", "value": 24.2, "unit": "g/day"}, {"measurement": "Activity", "setting": "Rattus norvegicus [3]", "value": 17, "unit": "%"}, {"measurement": "Activity", "setting": "Rattus norvegicus [4]", "value": 18, "unit": "%"}, {"measurement": "Activity", "setting": "Rattus norvegicus [5]", "value": "Non-toxic"}]}]}
